Bioassay records from PubChem.
Compounds with a hit are over-represented: about 1.9% of the library has one in this group of screens.
Dynein transport = blocks dynein driven cargo transport along microtubules; 3617.4 mouse cells, GR-EGFP nuclear translocation imaging; test concentration mostly 20 µM; stimulated with dexamethasone, 1 µM; active compounds read low; z-score, hits read low; actives 0.47% (n = 220,000); AID 1381;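 active = plate z-score of nuclear minus cytoplasmic receptor signal below a set negative limit, without overly bright fluorescence or cell loss, cut at about -3.5 in these data, passing the limit was not always enough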;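 also: z-score of nuclear minus cytoplasmic ring GR-EGFP intensity difference per well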
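Buffer or medium – tet-free medium with charcoal-stripped serum · Signal – automated 10x imaging of fixed Hoechst-stained cells · Also added – dexamethasone agonist, 1.0 µM final, for 30 min · Incubation – induction 48 h, compound 1 h, agonist 30 min · Read-out – GR-EGFP nuclear translocation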
pCIP destab = lowers stability of the mouse p/CIP coactivator protein; decrease of EGFP signal, % at 10 µM; F442A p/CIP-EGFP cells, EGFP fluorescence, 16 h; Q05BA5; actives 0.01% (n = 290,000); AID 1984;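 active = EGFP signal decrease of at least 30% at 10 µM or well 3 SD below plate mean, unless failing retest; inactive = the rest, including hits failing retest or dose response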
RAM network inh = blocks the yeast RAM network; S. cerevisiae dse1pr::URA3 reporter, 5-FOA growth OD615, 2 d; analog-sensitive cbk1-as2 kinase mutant strain; inhibition, % at 50 µM; actives 1.8% (n = 190,000); AID 868;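 active = inhibition above a set limit, 3 SD over mean compound inhibition, cut at about 8.4% in these data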;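 also: inhibition rescues growth on 5-FOA so higher OD means more RAM inhibition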
p47phox inh = p47phox (human) inhibition; P14598; p47phox/p22phox peptide binding, fluorescence polarization, 2 h; inhibition, % at 24.7 µM; actives 0.53% (n = 220,000);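 active = inhibition above about 30%, limit read from the data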
Target sequence (P14598 whole entry, looked up): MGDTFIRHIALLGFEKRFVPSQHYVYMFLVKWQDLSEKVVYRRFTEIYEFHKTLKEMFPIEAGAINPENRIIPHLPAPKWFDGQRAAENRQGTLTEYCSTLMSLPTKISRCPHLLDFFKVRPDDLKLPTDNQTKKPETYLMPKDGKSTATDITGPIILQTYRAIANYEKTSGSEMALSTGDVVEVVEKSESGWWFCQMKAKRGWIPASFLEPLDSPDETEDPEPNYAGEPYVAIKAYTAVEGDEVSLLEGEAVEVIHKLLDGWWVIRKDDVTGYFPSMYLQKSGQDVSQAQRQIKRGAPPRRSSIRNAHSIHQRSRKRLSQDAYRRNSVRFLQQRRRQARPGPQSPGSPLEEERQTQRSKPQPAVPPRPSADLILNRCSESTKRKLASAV
Dynein confirm = dynein cargo transport inhibition, confirmation | shares compounds with Dynein transport | 3617.4 GR-EGFP nuclear translocation imaging, dexamethasone-induced | calls only at 20 µM | actives 69% (n = 1,000) | AID 463116;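 active = inhibition of receptor movement into the nucleus at or above a set limit in both runs, with normal cell brightness and cell count; inconclusive = limit reached in only one run, brightness and count normal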;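 also: dexamethasone at 1 µM final in well for 30 min; nuclear minus cytoplasmic GR-EGFP mean intensity difference in channel 2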
Each line names hits and unclear results; the compound was inactive in the other large screens (follow-up assays come after a bar, where shown).

Cc1ccc2c(CSc3nncn3C)cc(=O)oc2c1C	none
O=C(NC1CCCCC1)C(c1cccnc1)N(C(=O)CCl)c1ccc(F)cc1 (stereo not drawn)	Dynein transport -4.4 | Dynein confirm active
COC(=O)CN1C(=S)N(c2ccc(OC)cc2)C(=O)/C1=C/c1ccc(N2CCOCC2)cc1	none
Cc1nn(C)c(C(=O)Sc2cccc(Cl)c2)c1[N+](=O)[O-]	Dynein transport -3.9 (no result: RAM network inh) | Dynein confirm active
N#CC(C#N)=C1C=CC=CN1/C(=C\c1ccco1)C(=O)c1ccc(Br)cc1	Dynein transport -4.8 | Dynein confirm active
O=[N+]([O-])c1ccccc1S(=O)(=O)N1CCN(c2ccccc2)CC1	none (no result: Dynein transport, RAM network inh, p47phox inh)
CCN1CCc2c(OCC(=O)N3CCCCC3)cccc2C1=O	none
O=C(CCl)N1CCN2C(=O)c3ccccc3C12c1ccc(Cl)cc1 (stereo not drawn)	Dynein transport -4.6 | Dynein confirm active
O=C(NCc1cccnc1)/C(=C\c1ccc(-c2ccc(Br)cc2)o1)S(=O)(=O)c1ccccc1	Dynein transport -4.6 | Dynein confirm active
Cc1cc(-c2cccs2)c2c(N)c(C(=O)c3ccc4c(c3)OCO4)sc2n1	none | Dynein confirm inconclusive
CCCc1cc(-n2ccnc2)n2c(nc3ccccc32)c1C#N	none | Dynein confirm inactive
Cc1ccccc1C(=O)c1cccn1CC(=O)N1CCCCC1	none (no result: Dynein transport, RAM network inh, p47phox inh)
COCCCn1c(O)c(/C=C2\N=C(C#N)C(=Nc3ccc(C)cc3)O2)sc1=S	none (no result: RAM network inh) | Dynein confirm active
CC(C)(C)NC(=O)CN(C(=O)c1snc(C(=O)NC2CCCCC2)c1N)c1ccccc1F	none (no result: Dynein transport, RAM network inh, p47phox inh)
CC(=O)Nc1ccc(N(C(=O)CNC(=O)c2cccs2)C(C(=O)NCC2CCCO2)c2ccccc2)cc1 (stereo not drawn)	none (no result: Dynein transport, RAM network inh, p47phox inh)
CC(C)(C)C(=O)N1CCN(c2ccc(NC(=O)c3ccc([N+](=O)[O-])o3)cc2)CC1	none (no result: Dynein transport, RAM network inh, p47phox inh)
COc1ccc(C(=O)c2sc3nc(C)cc(-c4cccs4)c3c2N)cc1OC	none | Dynein confirm inactive
CCCCCCCOC(=O)C[N+](C)(C)CCOC1CC2CCC1(C)C2(C)C (stereo not drawn)	Dynein transport -4.6 | Dynein confirm inactive
CCCCc1nnc(NC(=O)CN2C(=O)NC3(CCCCC3)C2=O)s1	none (no result: Dynein transport, RAM network inh, p47phox inh)
COc1cc(C(=O)Sc2ccc(C)cc2)cc(OC)c1OC	Dynein transport -4.4 | Dynein confirm active
N#CC(C#N)=C1C=CC=CN1/C(=C\c1ccco1)C(=O)c1ccccc1	Dynein transport -3.8 | Dynein confirm active
CCOC(=O)c1nc(Nc2cc(C)cc(C)c2)c2ccccc2n1	none
C=CCN1C(=O)N/C(=C/c2ccc(N3CCOCC3)o2)C1=O	none
COc1ccc(NC(=O)c2ccc(-c3ccc(C)c4ccccc34)o2)cc1	none
C=CCN1C(=O)/C(=C/C=C2/N(CC)c3ccc(S(=O)(=O)N(C)C)cc3N2CC)SC1=S	none
COc1ccc(C(=O)CCNc2cccc(Cl)c2)cc1	none
CC1CCN(C(=O)CSc2nnc3c(n2)[nH]c2ccccc23)CC1	none (no result: Dynein transport, RAM network inh, p47phox inh)
O=C(NCc1cccnc1)/C(=C/c1ccc(-c2ccc(Cl)cc2)o1)S(=O)(=O)c1ccccc1	Dynein transport -5.3 | Dynein confirm active
CCN(CC(=O)Nc1ccc2c(c1)OCCO2)S(=O)(=O)c1ccc(F)cc1	none (no result: Dynein transport, RAM network inh, p47phox inh)
CCn1nc(C)cc1C(=O)Sc1cccc(Cl)c1	Dynein transport -3.5 (no result: RAM network inh) | Dynein confirm active
CNC(=O)c1cccc(NC(=O)CCCNC(=O)c2ccc(Cl)cc2)c1	none (no result: Dynein transport, RAM network inh, p47phox inh)
COc1ccc(-n2c(C)cc(C(=O)CCl)c2C)cc1	Dynein transport -3.8 | Dynein confirm active
CN(C)S(=O)(=O)c1ccc(Cl)c(C(=O)NC2=NCCS2)c1	none (no result: Dynein transport, RAM network inh, p47phox inh)
O=C(O)CSc1nc2ccccc2s1	none (no result: RAM network inh)
COc1cc(O)c2c(c1)OC(C)(C)CC2=O	none
Cc1cc2oc(=O)cc(Cn3ncc(Cl)c(Cl)c3=O)c2cc1Cl	Dynein transport -6.1 | Dynein confirm active
CCOC(=O)c1nnc(-c2ccccc2)nc1Sc1c(Cl)cccc1Cl	none
O=C(/C=C/c1cccc([N+](=O)[O-])c1)N1CCN(Cc2ccc3c(c2)OCO3)CC1	none
COCCN(CC(=O)NC1CCCCC1)C(=O)/C=C/C(=O)c1ccc(OC)cc1O	Dynein transport -3.7 | Dynein confirm active
COC(=O)C/C=C/[C@@H](C)[C@@H](/C=N/O[C@@H](C)c1cn([C@H](CO)Cc2ccccc2)nn1)NS(=O)(=O)c1ccc(C)cc1	none
Cc1cc(C(=O)Cn2ncc(Cl)c(Cl)c2=O)c(C)n1CC(F)(F)F	Dynein transport -5.1 | Dynein confirm active
COC(=O)Cc1c(C)c2ccc(OCC(=O)N(C)C3CCS(=O)(=O)C3)cc2oc1=O (stereo not drawn)	none (no result: Dynein transport, RAM network inh, p47phox inh)
CCOc1ccc(-n2c(C)c(C(C)=O)c3cc(OCC(N)=O)ccc32)cc1	none
COc1ccc(N(C(=O)CCl)C(C(=O)NC2CCCCC2)c2cccnc2)cc1 (stereo not drawn)	Dynein transport -5.4 | Dynein confirm active
COc1ccc(OC)c(NC(=O)CSc2nc3ccccc3c(=O)n2CC2CCCO2)c1 (stereo not drawn)	none (no result: Dynein transport, RAM network inh, p47phox inh)
O=C(/C=C/c1cc(Br)ccc1O)c1ccco1	Dynein transport -4.7 (no result: RAM network inh) | Dynein confirm inactive
O=[N+]([O-])c1ccc(Sc2ncccn2)c([N+](=O)[O-])c1	Dynein transport -4.8 (no result: RAM network inh) | Dynein confirm inactive
Cc1ccc(-c2cc(C(=O)O)c3cc(Br)ccc3n2)o1	none
O=[N+]([O-])c1ccc(Sc2nccn2Cc2ccccc2)c([N+](=O)[O-])c1	Dynein transport -4.6 | Dynein confirm active
CCOC(=O)CSC1=NC(=O)/C(=C/c2ccc(Br)cc2)S1	Dynein transport -4.3 | Dynein confirm active
O=C(CCl)c1ccc2c(c1)CCN2C(=O)C1CC1	Dynein transport -4.8 | Dynein confirm active
O=C(COc1ccc(/C=C\[N+](=O)[O-])cc1)N1CCOCC1	Dynein transport -5 | Dynein confirm active
O=C1ON=C(c2ccc(Cl)cc2)/C1=C/c1ccc(O)cc1	Dynein transport -5 | Dynein confirm active
COc1ccc(C(C(=O)NC2CCCCC2)N(C(=O)CCl)c2cccc(Cl)c2)cc1 (stereo not drawn)	Dynein transport -3.9 | Dynein confirm active
COc1ccccc1/C=c1\sc2nc(-c3cccs3)nn2c1=O	none (no result: pCIP destab, RAM network inh, p47phox inh)
C=CCN(c1ccccc1)S(=O)(=O)c1cccc(C(=O)O)c1	none
CCOC(CNC(=O)C1CCN(S(=O)(=O)c2ccc3nc4c(c(C(=O)O)c3c2)CCCCC4)CC1)OCC	none (no result: Dynein transport, RAM network inh, p47phox inh)
O=C(O/N=C\c1ccc(N2CCCCC2)c([N+](=O)[O-])c1)c1c(F)cccc1F	none
COc1ccc(NC(=O)CCOc2ccccc2)c(OC)c1	none
COc1cc(NCc2ccccc2O)c2ncccc2c1	none (no result: RAM network inh)
CC(=O)NC(CSC(CC(=O)c1ccco1)c1ccc(C)cc1)C(=O)O (stereo not drawn)	Dynein transport -4.3 | Dynein confirm inactive
Cn1c(=O)c([N+](=O)[O-])c(Cl)c2ccccc21	Dynein transport -6.3 | Dynein confirm active
CCN(Cc1ccccc1)c1ccc(/C=N/NC(=S)NC(C)C)cc1	none
CC1(C)CC(=O)C2=C(C1)OC(N)=C(C#N)C2C#Cc1ccccc1 (stereo not drawn)	Dynein transport -5.4 | Dynein confirm active
